Data set [1] is described as follows: Free GsMTx4 in media with or without serum. The data set is classed as in vitro ADME.
Data set [2] relates to PC12 cells. In words: Neurite outgrowth from PC12 cells. The class given is cell-based, rat. As to conditions: NGF 50 ng/ml alone, 48 h. The procedure, abridged:
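Rat PC12 cells were grown in high-glucose DMEM with 10% FBS, penicillin/streptomycin and 10 mM Hepes at 37 °C in 5% CO2. They were seeded at 4 × 10^4 per well, adhered overnight, then left untreated or given NGF (50 ng/ml final) for 48 h. Phase-contrast images were scored blinded: three random fields per well, at least 4 wells, fields of more than 10 cells, at least 250 cells per experiment. The percentage was calculated per image, and the longest neurite per bearing cell was averaged. Groups were compared by one-way ANOVA with Tukey–Kramer.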

Positions of bridges follow the written chain, without caps; N, C: chain ends. Residues, ends and D or L forms follow the SMILES beside them.

As for `CC(C)C[C@@H]1NC(=O)[C@@H](NC(=O)CN)CSSC[C@@H]2NC(=O)[C@@H]3CSSC[C@@H](C(=O)N[C@@H](CC(N)=O)C(=O)N[C@@H](Cc4ccccc4)C(=O)N[C@@H](CO)C(=O)N[C@@H](Cc4ccccc4)C(N)=O)NC(=O)[C@H](CC(C)C)NC(=O)[C@H](CCCCN)NC(=O)[C@H](Cc4ccccc4)NC(=O)[C@H](CC(C)C)NC(=O)[C@H](CCCCN)NC(=O)[C@H](CO)NC(=O)[C@H](CSSC[C@H](NC(=O)[C@H](CCCCN)NC(=O)[C@H](Cc4c[nH]c5ccccc45)NC(=O)[C@H](Cc4c[nH]c5ccccc45)NC(=O)[C@H](Cc4ccccc4)NC(=O)[C@H](CCC(=O)O)NC1=O)C(=O)N[C@@H](CC(N)=O)C(=O)N1CCC[C@H]1C(=O)N[C@@H](CC(N)=O)C(=O)N[C@@H](CC(=O)O)C(=O)N[C@@H](CC(=O)O)C(=O)N[C@@H](CCCCN)C(=O)N3)NC(=O)[C@H](CCCCN)NC(=O)[C@H](CC(C)C)NC(=O)[C@H](CCCCN)NC(=O)[C@@H]1CCCN1C(=O)[C@H](CCCNC(=N)N)NC2=O` [GsMTx4] (H-GCLEFWWKCNPNDDKCCRPKLKCSKLFKLCNFSF-NH2; disulfide 2-17, 9-23, 16-30), in data set [1] (culture media with 10% serum, mean (total) concentration 100 μM GsMTx4), the free concentration is listed as ~ 5 μM. The “free drug concentration in media as share of the total” value in data set [1] (media with 10% serum) is “about 5%”.

B1: nerve growth factor (protein, UniProt P01139 122-241, looked up)
Beta-nerve growth factor: SSTHPVFHMGEFSVCDSVSVWVGDKTTATDIKGKEVTVLAEVNINNSVFRQYFFETKCRASNPVESGCRGIDSKHWNSYCTTTHTFVKALTTDEKQAAWRFIRIDTACVCVLSRKATRRG
modifications: Beta-nerve growth factor
B1: the “length of the longest neurite per NBC” value in data set [2] (untreated approximately 10 μm) was ~ 20 μm. Also, the “percentage of neurite bearing cells” value in data set [2] (untreated ~1%) was ~ 20%.
